# Bioassay records (PubChem BioAssay)
# bCat KO growth – beta-catenin-lacking colon tumor cell growth suppression; HCT116 beta-catenin knockout viability, CellTiter-Glo, 60 h; active compounds read low; viability, % at 10 µM; hit rate 1.5% among 140,000;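 active = viability at or under a set limit, the compound median less 4 SD, cut at about 6% in these data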;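 also: 0% = Hyamine 1622 control at 20 µM and 100% = untreated cell control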
# PTEN del growth – suppresses growth of cells with PTEN deletion | HCT116 PTEN-null viability, CellTiter-Glo, 60 h; active compounds read low | viability, % at 10 µM | hit rate 1.2% among 140,000 | AID 827;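 active = viability at or below a set limit, 4 SD under the median of all tested compounds, cut at about 3.7% in these data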;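 also: PTEN knockout HCT116 line with beta catenin targeted HCT116 as companion control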
# H69AR growth 86K – blocks growth of human H69AR lung tumor cells. hit rate 6% among 85,000. H69AR lung tumor viability, ATP luminescence, 72 h; active compounds read low. viability, % at 10 µM. AID 598;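 active = viability at or below 40%; inactive = viability above 40%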;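 also: multidrug resistant small cell line overexpressing MRP-1 efflux transporter; 100% = mean luminescence of untreated control wells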
# HUVEC inhibit – blocks proliferation of human endothelial cells; viability, % at 10 µM (by protocol); hit rate 1.1% among 86,000; HUVEC proliferation, CellTiter-Glo luminescence, 72 h; active compounds read low;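 active = viability at or below 30%; inactive = viability above 30%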;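 also: 100% = median luminescence of DMSO-only cell control wells on each plate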
# Fibroblast inh – blocks proliferation of human lung fibroblasts. LL 47 human lung fibroblast viability, ATP luminescence; active compounds read low. viability, % at 10 µM. hit rate 1.1% among 85,000. AID 719;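 active = viability at or below 50% in the single dose screen; inactive = viability above 50%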;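 also: compound exposure lasted 72 h before the ATP readout; 100% = median luminescence of untreated cell-only wells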
#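 Material: Human LL 47 lung fibroblast cells | Input: 1,150 cells/well | Buffer or medium: IMEM plus 15% FBS | Compound dosing: 0.1% DMSO in all compound wells | Times: Overnight cell rest, 72 h compound treatment at 37 °C | Signal: CellTiter-Glo luminescence measuring cellular ATP | Measure: % viability versus median cells-only luminescence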
# An asterisk follows results filed as active; nt = no result shown. The entries come from a sample that favours hits as a whole.
SMILES,bCat KO growth,PTEN del growth,H69AR growth 86K,HUVEC inhibit,Fibroblast inh
O=C(c1ccc(=O)n(Cc2ccc(Cl)c(Cl)c2)c1)N1CCOCC1,84,94,nt,nt,nt
C=CCn1cc(C(=O)OC)c(=O)c2cc(S(=O)(=O)N3CCC(C)CC3)ccc21,nt,nt,99,95,99
Cc1ccccc1-c1nnc(-c2ccccc2)o1,88,85,92,100,93
Cc1nc2c3ccccc3nc(SCC(=O)N3CC(C)CC(C)C3)n2n1 (centres undefined),103,97,20*,80,97
Cc1ccc(S(=O)(=O)N(C)CC(O)Cn2c3ccccc3c3ccccc32)cc1 (centres undefined),69,57,80,88,99
CC(=O)Nc1ccccc1N(C)S(=O)(=O)c1ccc(C)cc1,54,48,37*,80,101
COC(=O)C1CCCN1S(=O)(=O)c1ccc2ccccc2c1 (centres undefined),58,54,33*,100,90
CCOc1ccc(C(=O)N/N=C(\c2ccccc2)c2ccccn2)cc1,3.7*,2.6*,nt,nt,nt
O=S(=O)(Nc1nc2c(s1)CCCC2)c1ccc(F)cc1,92,92,90,99,104
CCN(CC)c1ccc(/C=c2\sc3nnc(-c4ccccc4Cl)n3c2=O)cc1,91,90,97,94,97
COc1ccc(-n2c(C)cc(C(=O)NC3CCCCC3)c2C)cc1,58,52,nt,nt,nt
CCOC(=O)c1ccc(N=C2C(=S)N(c3ccc(C(=O)OCC)cc3)C(=N)N2/N=C/c2ccccc2)cc1,92,94,0.9*,74,92
COc1ccc(-c2nnc3c4ccccc4c(C)nn23)cc1,77,73,32*,69,79
CCOC(=O)C1=C(C)NC(SCC(=O)Nc2nc(C)cs2)=C(C#N)C1c1cccs1 (centres undefined),41,19,37*,46,98
Cc1[nH]c2ccccc2c1C(=O)Cn1c(=O)oc2ccccc21,85,83,nt,nt,nt
Cn1cc(C2NC(=O)c3c(sc4c3CCCC4)N2)c2ccccc21 (centres undefined),nt,nt,28*,85,91
O=C1NC(c2ccc3c(c2)OCO3)Nc2ccccc21 (centres undefined),27,28,27*,63,89
Cc1cc(Nc2cccc(Cl)c2C)n2ncnc2n1,100,96,91,113,99
CC1=C(C(=O)OC2CCCCCCC2)C(c2cc3c(cc2Br)OCO3)CC(=O)N1 (centres undefined),47,27,5.8*,5.0*,91
Cc1c(NC(=O)CCSc2ccc(Cl)cc2)c(=O)n(-c2ccccc2)n1C,80,89,112,103,113
O=c1c2c3nc4ccccc4nc3n(CCN3CCOCC3)c2ncn1CCN1CCOCC1,nt,nt,85,94,104
O=S(=O)(c1ccccc1)N1CCSC1c1ccco1 (centres undefined),97,101,94,90,91
O=C(CSc1cn(CCNC(=O)c2ccc3ccccc3c2)c2ccccc12)NCc1ccco1,62,59,9.6*,62,98
CCCCS(=O)(=O)/C=C\C=C/S(=O)(=O)CCCC,1.7*,2.0*,1.0*,49*,2.5*
CC1CCCC(C)N1C(=O)Cn1cc(/C=C2/C(=O)Nc3ccccc32)c2ccccc21 (centres undefined),58,51,23*,76,82
SMILES,bCat KO growth,PTEN del growth,H69AR growth 86K,HUVEC inhibit,Fibroblast inh
CS(=O)(=O)N(CC(=O)Nc1ccccc1C(=O)N1CCOCC1)c1ccc2c(c1)OCO2,107,91,100,96,98
CCCC(=O)NC(C)C(c1cccs1)N1CCN(C)CC1 (centres undefined),95,101,97,90,100
Cc1ccc(Nc2nc3ccccc3nc2-n2nc(C)cc2C)cc1,88,78,92,116,104
O=C(N/N=C\C=C\c1ccco1)c1cc(-c2ccc3ccccc3c2)n[nH]1,7,3.6*,nt,nt,nt
CC(=O)Nc1c(OC(C)=O)ccc2c(C)cc(=O)oc12,94,95,88,91,104
COCCOC(=O)c1[nH]c2c(c1C)C(=O)CC(c1ccc(N(C)C)cc1)C2 (centres undefined),82,86,87,87,89
